The source of these data is ChEMBL document CHEMBL3232953, “Synthesis, characterization and anti-proliferative activity of heterocyclic hypervalent organoantimony compounds” (Eur J Med Chem, 2014).

Experiment [1] deals with A549. Briefly: Antiproliferative activity against human A549 cells after 48 hrs by CCK-8 assay. Type of experiment: functional, cell-based. The settings on record: A549, 48 h. The method, boiled down: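 A549 cells in RPMI1640 with 10% newborn calf serum and 1% penicillin-streptomycin at 37 °C, 5% CO2. Seeded 5 × 10³ cells/well, compounds added after 12 h from DMSO stocks diluted in medium (final DMSO < 0.1% v/v). After 48 h, CCK-8 added for 2 h and OD read at 490 nm. IC50 by Probit regression of inhibition ratio against concentration. At least three experiments.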

Experiment [2] deals with A549. Briefly: Antiproliferative activity against human A549 cells at 30 uM after 24 to 72 hrs by CCK-8 assay. The class given is functional. The gist of the method: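 Time course in A549 cells seeded 5 × 10³ cells/well. Compounds tested at 1, 3, 10 and 30 […] for the periods shown, with final DMSO < 0.1%. Viability by CCK-8 (2 h, OD 490 nm). Mean ± S.D. of three experiments done in triplicate, one-way ANOVA against 24 h and 48 h.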
In general terms: Tetrazolium dyes change colour on reduction, which living cells bring about.

In the case of `CC(C)(C)N(Cc1ccccc1Br)Cc1ccccc1Br`, the IC50 – broadly, the point on the concentration scale where inhibition reaches its midpoint – in the experiment on A549 [1] is greater than 30 µM. For the molecule `Brc1ccccc1CN(Cc1ccccc1Br)C1CCCCC1`, testing at 30 µM in the experiment with A549 [2] gave an inhibition of 9.39%. In the experiment on A549 [1], this molecule showed an IC50 greater than 30 µM. As to `Brc1ccccc1CN(Cc1ccccc1Br)c1ccccc1`, the IC50 with A549 [1] was greater than 30 µM.
